Test results as given in ChEMBL document CHEMBL1156157, “1,7-Disubstituted oxyindoles are potent and selective EP(3) receptor antagonists” (Bioorg Med Chem Lett, 2010).

How the values were obtained:
[1] = molecular target: T1, Prostaglandin E2 receptor EP3 subtype (Homo sapiens, UniProt P43115); test: Displacement of [3H]PGE2 from human EP3 receptor in presence of 10% human serum
T1 sequence (P43115 whole entry): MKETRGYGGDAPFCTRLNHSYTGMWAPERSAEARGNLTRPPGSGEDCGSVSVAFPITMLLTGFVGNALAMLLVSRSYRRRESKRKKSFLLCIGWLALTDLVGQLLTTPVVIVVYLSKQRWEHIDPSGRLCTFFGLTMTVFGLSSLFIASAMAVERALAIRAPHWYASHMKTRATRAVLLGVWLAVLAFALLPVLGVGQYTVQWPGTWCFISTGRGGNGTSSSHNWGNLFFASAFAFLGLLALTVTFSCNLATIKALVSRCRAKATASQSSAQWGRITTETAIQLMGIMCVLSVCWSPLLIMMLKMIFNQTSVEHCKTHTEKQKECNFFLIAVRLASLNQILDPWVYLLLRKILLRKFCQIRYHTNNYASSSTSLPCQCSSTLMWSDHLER

[2] = Metabolic stability in rat liver microsomes assessed as parent compound remaining after 30 mins; type: ADME, Microsome; settings: read-out: Stability
How it was run: (§1)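 Compounds incubated with liver microsomes from human, rat, mouse, dog or monkey. Read-out is percent parent compound remaining at 30 min of incubation.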

[3] = Metabolic stability in mouse liver microsomes assessed as parent compound remaining after 30 mins; type: ADME, Microsome; settings: read-out: Stability; how it was run: as §1
[4] = molecular target: T1, Prostaglandin E2 receptor EP3 subtype; test: Displacement of [3H]PGE2 from human EP3 receptor in buffer
[5] = Metabolic stability in human liver microsomes assessed as parent compound remaining after 30 mins; type: ADME, Microsome; settings: read-out: Stability; how it was run: as §1
Rattus norvegicus = organism: Rattus norvegicus; test: Antithrombotic activity in rat assessed as platelet aggregation; type: functional
How it was run: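 Functional EP3 antagonism measured in a rat platelet aggregation assay. Values reported as EC50 in nM.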

Cytochrome P450 3A4 [6] = molecular target: T2, Cytochrome P450 3A4 (Homo sapiens, UniProt P08684); test: Inhibition of human CYP3A4 using 7-benzyloxy-4-trifluoromethylcoumarin as substrate; type: ADME
T2 sequence (P08684 whole entry): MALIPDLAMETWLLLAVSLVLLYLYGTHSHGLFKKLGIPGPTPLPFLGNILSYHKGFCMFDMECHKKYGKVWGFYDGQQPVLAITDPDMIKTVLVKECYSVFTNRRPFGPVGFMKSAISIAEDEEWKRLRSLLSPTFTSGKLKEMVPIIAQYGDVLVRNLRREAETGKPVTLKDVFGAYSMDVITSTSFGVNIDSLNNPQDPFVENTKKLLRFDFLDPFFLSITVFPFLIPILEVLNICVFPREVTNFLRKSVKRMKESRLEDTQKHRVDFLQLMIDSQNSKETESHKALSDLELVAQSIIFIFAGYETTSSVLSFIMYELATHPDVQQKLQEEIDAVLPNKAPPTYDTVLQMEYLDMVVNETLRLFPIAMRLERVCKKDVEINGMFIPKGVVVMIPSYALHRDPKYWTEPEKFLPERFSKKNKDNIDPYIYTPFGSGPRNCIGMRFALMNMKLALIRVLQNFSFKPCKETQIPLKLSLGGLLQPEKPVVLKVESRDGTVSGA
How it was run: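 Inhibition of human CYP3A4 with 7-benzyloxy-4-trifluoromethylcoumarin (BFC) as substrate. Values given as IC50.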

[7] = Metabolic stability in dog liver microsomes assessed as parent compound remaining after 30 mins; type: ADME, Canis lupus familiaris, Microsome; settings: read-out: Stability; how it was run: as §1
[8] = molecular target: T1, Prostaglandin E2 receptor EP3 subtype; test: Partial displacement of [3H]PGE2 from human EP3 receptor in presence of 10% human serum
[9] = assessed as parent compound remaining after 30 mins; settings: read-out: Stability
[10] = Metabolic stability in monkey liver microsomes assessed as parent compound remaining after 30 mins; type: ADME, Macaca mulatta, Microsome; settings: rhesus monkey, read-out: Stability; how it was run: as §1
Prostacyclin receptor = Prostacyclin receptor (Homo sapiens, UniProt P43119); test: Binding affinity to human IP receptor by radioligand displacement assay
Sequence of Prostacyclin receptor (P43119 whole entry): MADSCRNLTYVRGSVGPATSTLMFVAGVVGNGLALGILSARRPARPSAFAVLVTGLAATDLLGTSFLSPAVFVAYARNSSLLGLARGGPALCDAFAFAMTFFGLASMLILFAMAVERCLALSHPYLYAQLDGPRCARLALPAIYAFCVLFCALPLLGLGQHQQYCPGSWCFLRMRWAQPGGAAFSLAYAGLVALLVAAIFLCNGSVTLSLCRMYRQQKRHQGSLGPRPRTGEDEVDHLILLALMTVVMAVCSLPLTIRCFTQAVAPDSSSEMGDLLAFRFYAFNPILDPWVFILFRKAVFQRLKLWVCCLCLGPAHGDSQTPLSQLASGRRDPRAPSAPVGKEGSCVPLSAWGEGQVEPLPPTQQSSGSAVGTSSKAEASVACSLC
How it was run: (§2)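 Radioligand displacement assays on a human prostanoid receptor panel (EP2, EP4, FP, IP). IC50 values reported in µM.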

Cytochrome P450 2C9 = Cytochrome P450 2C9 (Homo sapiens, UniProt P11712); test: Inhibition of human CYP2C9; type: ADME
Sequence of Cytochrome P450 2C9 (P11712 whole entry): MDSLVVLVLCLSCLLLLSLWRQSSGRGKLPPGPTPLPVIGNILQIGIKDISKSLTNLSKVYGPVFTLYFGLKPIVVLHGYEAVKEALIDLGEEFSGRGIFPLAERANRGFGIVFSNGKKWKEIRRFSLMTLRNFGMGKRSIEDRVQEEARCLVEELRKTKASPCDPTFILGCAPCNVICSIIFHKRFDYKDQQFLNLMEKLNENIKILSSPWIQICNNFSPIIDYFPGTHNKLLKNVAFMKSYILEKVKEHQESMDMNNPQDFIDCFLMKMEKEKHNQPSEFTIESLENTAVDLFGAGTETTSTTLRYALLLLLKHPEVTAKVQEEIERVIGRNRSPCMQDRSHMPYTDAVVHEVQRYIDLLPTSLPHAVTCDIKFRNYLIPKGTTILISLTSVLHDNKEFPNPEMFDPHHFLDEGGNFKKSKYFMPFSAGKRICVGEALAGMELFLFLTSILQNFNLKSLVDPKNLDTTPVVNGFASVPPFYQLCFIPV

Cytochrome P450 1A2 = molecular target: T3, Cytochrome P450 1A2 (Homo sapiens, UniProt P05177); test: Inhibition of human CYP1A2; type: ADME
T3 sequence (P05177 whole entry): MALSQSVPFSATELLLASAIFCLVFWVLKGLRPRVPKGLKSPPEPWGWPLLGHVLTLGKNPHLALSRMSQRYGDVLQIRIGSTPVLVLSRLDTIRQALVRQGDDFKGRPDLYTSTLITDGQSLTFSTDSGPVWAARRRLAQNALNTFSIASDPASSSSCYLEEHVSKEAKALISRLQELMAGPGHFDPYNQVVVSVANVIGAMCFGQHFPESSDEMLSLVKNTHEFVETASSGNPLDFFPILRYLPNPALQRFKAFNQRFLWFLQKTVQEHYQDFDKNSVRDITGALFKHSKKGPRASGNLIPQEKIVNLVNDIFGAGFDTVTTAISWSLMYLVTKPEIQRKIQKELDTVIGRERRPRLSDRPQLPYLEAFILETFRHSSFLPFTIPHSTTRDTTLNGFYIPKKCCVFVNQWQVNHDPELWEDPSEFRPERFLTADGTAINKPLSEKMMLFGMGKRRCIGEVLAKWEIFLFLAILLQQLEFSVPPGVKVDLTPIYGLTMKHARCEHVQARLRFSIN

[11] = molecular target: Prostaglandin E2 receptor EP2 subtype (Homo sapiens, UniProt P43116); test: Binding affinity to human EP2 receptor by radioligand displacement assay; how it was run: as §2
Sequence of Prostaglandin E2 receptor EP2 subtype (P43116 whole entry): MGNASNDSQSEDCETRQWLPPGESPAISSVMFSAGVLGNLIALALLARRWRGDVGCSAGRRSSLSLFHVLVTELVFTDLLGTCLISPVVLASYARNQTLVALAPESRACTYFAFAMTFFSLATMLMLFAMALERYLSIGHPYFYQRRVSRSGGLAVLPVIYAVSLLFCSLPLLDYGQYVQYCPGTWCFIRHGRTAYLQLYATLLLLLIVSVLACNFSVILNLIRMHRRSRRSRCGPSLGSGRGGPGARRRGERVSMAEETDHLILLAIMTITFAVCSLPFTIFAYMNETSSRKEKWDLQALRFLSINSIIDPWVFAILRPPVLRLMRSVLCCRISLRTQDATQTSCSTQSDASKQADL

Cytochrome P450 2D6 = Cytochrome P450 2D6 (Homo sapiens, UniProt P10635); test: Inhibition of human CYP2D6; type: ADME
Sequence of Cytochrome P450 2D6 (P10635 whole entry): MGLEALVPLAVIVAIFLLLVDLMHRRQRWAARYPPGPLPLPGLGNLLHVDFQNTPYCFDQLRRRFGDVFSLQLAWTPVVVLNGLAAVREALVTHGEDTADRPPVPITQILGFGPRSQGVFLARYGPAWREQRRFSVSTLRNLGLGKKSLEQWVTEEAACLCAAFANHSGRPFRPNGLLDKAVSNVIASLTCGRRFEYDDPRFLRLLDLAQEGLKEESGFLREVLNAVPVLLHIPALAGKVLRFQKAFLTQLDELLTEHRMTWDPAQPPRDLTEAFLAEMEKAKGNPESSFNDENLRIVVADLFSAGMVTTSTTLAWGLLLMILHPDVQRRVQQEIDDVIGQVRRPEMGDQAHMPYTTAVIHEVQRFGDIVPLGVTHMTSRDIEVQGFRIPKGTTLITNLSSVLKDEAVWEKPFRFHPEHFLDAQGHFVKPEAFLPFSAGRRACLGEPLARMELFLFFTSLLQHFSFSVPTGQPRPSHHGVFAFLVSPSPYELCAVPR

[12] = molecular target: Prostaglandin E2 receptor EP4 subtype (Homo sapiens, UniProt P35408); test: Binding affinity to human EP4 receptor by radioligand displacement assay; how it was run: as §2
Sequence of Prostaglandin E2 receptor EP4 subtype (P35408 whole entry): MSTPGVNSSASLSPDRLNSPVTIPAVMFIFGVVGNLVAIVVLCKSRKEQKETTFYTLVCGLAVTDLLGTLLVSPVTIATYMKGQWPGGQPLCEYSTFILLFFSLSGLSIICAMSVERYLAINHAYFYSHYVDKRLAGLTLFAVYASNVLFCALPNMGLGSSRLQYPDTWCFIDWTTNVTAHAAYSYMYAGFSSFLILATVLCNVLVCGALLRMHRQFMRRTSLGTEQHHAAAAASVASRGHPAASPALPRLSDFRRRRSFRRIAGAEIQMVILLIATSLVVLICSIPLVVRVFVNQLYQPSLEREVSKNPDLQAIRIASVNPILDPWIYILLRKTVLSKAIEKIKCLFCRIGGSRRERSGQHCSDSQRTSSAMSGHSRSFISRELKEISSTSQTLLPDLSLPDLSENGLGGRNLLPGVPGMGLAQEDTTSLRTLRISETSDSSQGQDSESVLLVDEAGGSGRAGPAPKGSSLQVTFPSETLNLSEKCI

[13] = molecular target: Prostaglandin F2-alpha receptor (Homo sapiens, UniProt P43088); test: Binding affinity to human FP receptor by radioligand displacement assay; how it was run: as §2
Sequence of Prostaglandin F2-alpha receptor (P43088 whole entry): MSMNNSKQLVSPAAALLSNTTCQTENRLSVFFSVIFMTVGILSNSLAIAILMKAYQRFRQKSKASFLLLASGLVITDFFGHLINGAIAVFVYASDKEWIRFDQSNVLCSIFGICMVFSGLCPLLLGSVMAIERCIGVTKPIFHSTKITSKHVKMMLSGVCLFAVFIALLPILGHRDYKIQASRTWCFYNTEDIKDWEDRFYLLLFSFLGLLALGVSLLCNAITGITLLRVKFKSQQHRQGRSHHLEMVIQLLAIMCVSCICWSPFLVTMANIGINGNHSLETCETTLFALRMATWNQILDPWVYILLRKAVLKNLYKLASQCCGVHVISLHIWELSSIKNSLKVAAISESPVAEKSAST

Cytochrome P450 3A4 [14] = molecular target: T2, Cytochrome P450 3A4; test: Inhibition of human CYP3A4 using dibenzylfluorescein as substrate; type: ADME
How it was run: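 Inhibition of human CYP3A4 with dibenzylfluorescein (DBF) as substrate. Values given as IC50.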

[15] = Half life in mouse at 6 mg/kg, iv; type: ADME, organism-based; parameters: dose 6 mg/kg, route intravenous; settings: in vivo
How it was run: (§3)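 Single iv dose of 6 mg/kg given to mouse and to rat. Half-life in hours derived from the plasma pharmacokinetic parameters, alongside predicted clearance and steady-state volume of distribution.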

[16] = Half life in rat at 6 mg/kg, iv; type: ADME, organism-based; parameters: dose 6 mg/kg, route intravenous; settings: in vivo; how it was run: as §3

Structure (SMILES)	IC50 [1] [nM]	remaining at 0.5 h [2] [%]	remaining at 0.5 h [3] [%]	IC50 [4] [nM]	remaining at 0.5 h [5] [%]	IC50 (Rattus norvegicus) [nM]	inhibition (INH) (Cytochrome P450 3A4 [6])	further results
O=C(/C=C/c1cccc2c1N(Cc1ccc(Cl)cc1Cl)C(=O)C2(F)F)NS(=O)(=O)c1ccc(F)c(F)c1	6.5	80.1	71	0.2	74.4	> 800	Active	–
O=C(/C=C/c1cccc2c1N(Cc1ccc3ccccc3c1)C(=O)C2)NS(=O)(=O)c1cc(Cl)c(Cl)s1	5.4	32.9	63.8	1.3	105	–	–	EC50 (Rattus norvegicus): 27 nM; remaining at 0.5 h [7]: 79.5%
O=C(/C=C/c1cccc2c1N(Cc1ccc(Cl)cc1Cl)C(=O)C2(F)F)NS(=O)(=O)c1ccc(Cl)c(Cl)c1	5.5	70.4	82.8	0.2	73.1	> 800	Active	–
O=C(/C=C/c1cccc2c1N(Cc1ccc(Cl)cc1Cl)C(=O)C2(F)F)NS(=O)(=O)c1cccc(Cl)c1	7.7	62.2	31.2	0.2	66.6	> 800	Active	–
O=C(/C=C/c1cccc2c1N(Cc1ccc(F)c(F)c1)C(=O)C2(CO)CO)NS(=O)(=O)c1ccc(F)c(F)c1	–	–	–	45.4	–	–	–	IC50 [8]: Active
O=C(/C=C/c1cccc2c1N(Cc1ccc(Cl)cc1Cl)C(=O)C21OCCO1)NS(=O)(=O)c1cc(Cl)c(Cl)s1	–	–	–	3.8	–	–	–	remaining at 0.5 h [9]: 28.4%; IC50 [8]: Active
O=C(/C=C/c1cccc2c1N(Cc1ccc3ccccc3c1)C(=O)C21OCCO1)NS(=O)(=O)c1cccs1	679	–	–	13	–	–	–	remaining at 0.5 h [9]: 37.8%
O=C(/C=C/c1cccc2c1N(Cc1ccc3ccccc3c1)C(=O)C2(F)F)NS(=O)(=O)c1cccs1	–	–	–	202	–	> 800	Active	IC50 [8]: Active
O=C(/C=C/c1cccc2c1N(Cc1ccc3ccccc3c1)C(=O)C2(F)F)NS(=O)(=O)c1ccc(Cl)c(Cl)c1	4.5	62.1	41.3	0.3	79.4	> 800	Active	–
CC1C(=O)N(Cc2ccc3ccccc3c2)c2c(/C=C/C(=O)NS(=O)(=O)c3cccs3)cccc21 (centres undefined)	96.5	48	32.6	3.5	43.5	–	–	remaining at 0.5 h [10]: 35.3%; remaining at 0.5 h [7]: 81.8%
CC1C(=O)N(Cc2ccc3ccccc3c2)c2c(/C=C/C(=O)NS(=O)(=O)c3cc(Cl)c(Cl)s3)cccc21 (centres undefined)	3.2	8	67.7	4.4	48.2	–	–	EC50 (Rattus norvegicus): 2 nM; remaining at 0.5 h [7]: 67.7%
O=C(/C=C/c1cccc2c1N(Cc1ccc(Cl)cc1Cl)C(=O)C2(F)F)NS(=O)(=O)c1cc(Cl)c(Cl)s1	64	94.8	100	3.8	94.4	> 800	Active	remaining at 0.5 h [10]: 67.3%; remaining at 0.5 h [7]: 83.3%
O=C(/C=C/c1cccc2c1N(Cc1ccc(Cl)cc1Cl)C(=O)C2(F)F)NS(=O)(=O)c1cccs1	–	–	–	237	–	> 800	Active	IC50 [8]: Active
O=C(/C=C/c1cccc2c1N(Cc1ccc(Cl)cc1Cl)C(=O)C2(F)F)NS(=O)(=O)c1cc(F)c(F)cc1F	5.6	77.4	60.6	0.2	74.6	> 800	Active	–
O=C(/C=C/c1cccc2c1N(Cc1ccc(Cl)cc1Cl)C(=O)C2)NS(=O)(=O)c1cc(Cl)c(Cl)s1	92.8	46.3	56.8	2.9	76.8	–	–	remaining at 0.5 h [10]: 76.9%
O=C(/C=C/c1cccc2c1N(Cc1ccc(Cl)cc1Cl)C(=O)C2)NS(=O)(=O)c1cccs1	–	–	–	56	–	–	–	IC50 [8]: Active
O=C(/C=C/c1cccc2c1N(Cc1ccc3ccccc3c1)C(=O)C2O)NS(=O)(=O)c1cc(F)c(F)cc1F (centres undefined)	9.4	99.7	73.5	0.6	95.6	–	Not Active	IC50 (Prostacyclin receptor): > 20000 nM; inhibition (INH) (Cytochrome P450 2C9): Active; inhibition (INH) (Cytochrome P450 1A2): Not Active; IC50 [11]: > 20000 nM; inhibition (INH) (Cytochrome P450 2D6): Not Active; IC50 [12]: 8700 nM; IC50 [13]: > 20000 nM; inhibition (INH) (Cytochrome P450 3A4 [14]): Active; EC50 (Rattus norvegicus): 69 nM
O=C(/C=C/c1cccc2c1N(Cc1ccc3ccccc3c1)C(=O)C2(F)F)NS(=O)(=O)c1cc(Cl)c(Cl)s1	20.8	71.8	80.7	11.6	79.3	> 800	Active	–
O=C(/C=C/c1cccc2c1N(Cc1ccc3ccccc3c1)C(=O)C2(F)F)NS(=O)(=O)c1cc(F)c(F)cc1F	9.3	54.2	47.9	0.3	68.8	> 800	Active	–
O=C(/C=C/c1cccc2c1N(Cc1ccc3ccccc3c1)C(=O)C2O)NS(=O)(=O)c1ccc(F)cc1 (centres undefined)	19.4	103	83.4	0.9	97.7	–	Not Active	IC50 (Prostacyclin receptor): > 20000 nM; inhibition (INH) (Cytochrome P450 2C9): Active; inhibition (INH) (Cytochrome P450 1A2): Not Active; IC50 [11]: > 20000 nM; inhibition (INH) (Cytochrome P450 2D6): Not Active; half-life [15]: 2.1 h; half-life [16]: 1.75 h; IC50 [12]: 15100 nM; IC50 [13]: > 20000 nM; inhibition (INH) (Cytochrome P450 3A4 [14]): Active; EC50 (Rattus norvegicus): 63 nM
O=C(/C=C/c1cccc2c1N(Cc1ccc3ccccc3c1)C(=O)C2O)NS(=O)(=O)c1ccc(F)c(F)c1 (centres undefined)	7.6	87.9	72.7	1.6	89.3	–	Not Active	IC50 (Prostacyclin receptor): > 20000 nM; inhibition (INH) (Cytochrome P450 2C9): Active; inhibition (INH) (Cytochrome P450 1A2): Not Active; IC50 [11]: > 20000 nM; inhibition (INH) (Cytochrome P450 2D6): Not Active; IC50 [12]: 2300 nM; IC50 [13]: > 20000 nM; inhibition (INH) (Cytochrome P450 3A4 [14]): Active; EC50 (Rattus norvegicus): 87 nM
O=C(/C=C/c1cccc2c1N(Cc1ccc3ccccc3c1)C(=O)C2(F)F)NS(=O)(=O)c1ccc(F)c(F)c1	5	45	47.1	0.2	68.1	> 800	Active	–
O=C(/C=C/c1cccc2c1N(Cc1ccc3ccccc3c1)C(=O)C2(F)F)NS(=O)(=O)c1cccc(Cl)c1	1.9	21	21.6	0.1	64.5	> 800	Active	–
